What was measured:
HepG2 = experiment: Cytotoxicity against human HepG2 cells by MTT assay; assay type: functional, cell-based
Outline: (§1)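 MTT viability read-out, run in parallel on human HepG2 (hepatocellular carcinoma), MCF-7 and MDA-MB-231 (breast adenocarcinoma) cancer lines and HL-7702 normal human hepatic cells. Paclitaxel was the positive control, and results are expressed as IC50.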

MCF7 = experiment: Cytotoxicity against human MCF7 cells by MTT assay; assay type: functional, cell-based; outline: as §1
MDA-MB-231 = experiment: Cytotoxicity against human MDA-MB-231 cells by MTT assay; assay type: functional, cell-based; outline: as §1
[1] = Cytotoxicity against human HL7702 cells by MTT assay; assay type: cell-based; conditions: L02; outline: as §1
RAW264.7 = experiment: Anti-inflammatory activity in mouse RAW264.7 cells assessed as inhibition of IFN-gamma plus LPS-induced NO production; assay type: functional, cell-based
Outline: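 Murine macrophage RAW264.7 cells stimulated with IFN-γ plus LPS; NO output quantified as nitrite in the medium. Indomethacin served as positive control, and results are expressed as IC50.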

Compound | IC50 (RAW264.7) | IC50 (HepG2) | IC50 (MCF7) | IC50 (MDA-MB-231) | IC50 [1]
O=c1c2cc(O)c(O)cc2oc2cc(O)cc(O)c12 | 43 µM | > 10 µM | > 10 µM | > 10 µM | > 10 µM
CC(C)=CCc1c(O)cc2oc3cc(O)c(O)c(CC=C(C)C)c3c(=O)c2c1O | > 50 µM | > 10 µM | > 10 µM | 6.6 µM | > 10 µM
C=C(C)C(O)C[C@H](C[C@]12C[C@@H](CC=C(C)C)C(C)(C)[C@](CC=C(C)C)(C1=O)c1oc3cc(O)c(O)cc3c(=O)c1C2=O)C(=C)C (stereo not given in full) | 12.9 µM | > 10 µM | > 10 µM | > 10 µM | > 10 µM
C=C(C)C(C[C@@H](O)C(=C)C)C[C@@]12C[C@@H](CC=C(C)C)C(C)(C)[C@@](CC=C(C)C)(C(=O)C(C(=O)c3ccc(O)c(O)c3)=C1O)C2=O (stereo not given in full) | 19.1 µM | > 10 µM | > 10 µM | > 10 µM | > 10 µM
C=C(C)C(C[C@H](O)C(=C)C)C[C@@]12C[C@@H](CC=C(C)C)C(C)(C)[C@@](CC=C(C)C)(C(=O)C(C(=O)c3ccc(O)c(O)c3)=C1O)C2=O (stereo not given in full) | 29.1 µM | > 10 µM | > 10 µM | > 10 µM | > 10 µM
C=C(C)C(CC=C(C)C)C[C@]12C[C@H](CC=C(C)C)C(C)(C)[C@](CC=C(C)C)(C(=O)c3c1oc1cc(O)c(O)cc1c3=O)C2=O (stereo not given in full) | 17 µM | > 10 µM | > 10 µM | > 10 µM | > 10 µM
CC(C)=CCc1c(O)cc(O)c2oc3cc(O)cc(O)c3c(=O)c12 | 6.4 µM | > 10 µM | > 10 µM | > 10 µM | > 10 µM
CC1(C)Oc2cc3oc4ccc(O)cc4c(=O)c3c(O)c2CC1O (stereo not given) | 15.9 µM | > 10 µM | > 10 µM | > 10 µM | > 10 µM
CC(C)=CC[C@H]1C[C@@]23C[C@@H](CC=C(C)C)C(C)(C)[C@@](CC=C(C)C)(C(=O)C(C(=O)c4ccc(O)c(O)c4)=C2OC1(C)C)C3=O [CAMBOGIN] | 19.2 µM | 7.3 µM | 4.8 µM | 5.7 µM | 9.3 µM
C=C(C)C(O)C[C@H](C[C@@]12C[C@@H](CC=C(C)C)C(C)(C)[C@@](CC=C(C)C)(C(=O)C(C(=O)c3ccc(O)c(O)c3)=C1O)C2=O)C(=C)C (stereo not given in full) [GARCIMULTIFLORONE E] | 1.1 µM | > 10 µM | 9.8 µM | > 10 µM | > 10 µM
C=C(C)[C@@H]1C[C@]23C[C@H](CC=C(C)C)C(C)(C)[C@](CC=C(C)C)(C(=O)C(C(=O)c4ccc(O)c(O)c4)=C2O[C@H]1C=C(C)C)C3=O [GARCINIALIPTONE B] | 21.3 µM | > 10 µM | > 10 µM | > 10 µM | > 10 µM
CC1(C)CCc2c(c(O)cc3oc4cc(O)cc(O)c4c(=O)c23)O1 [HYPERXANTHONE E] | 4 µM | > 10 µM | > 10 µM | > 10 µM | > 10 µM
CC(=O)O[C@H]1C(=O)[C@@]2(C)[C@H]([C@H](OC(=O)c3ccccc3)[C@]3(O)C[C@H](OC(=O)[C@H](O)[C@@H](NC(=O)c4ccccc4)c4ccccc4)C(C)=C1C3(C)C)[C@]1(OC(C)=O)CO[C@@H]1C[C@@H]2O [PACLITAXEL] |  | 0.0046 µM | 0.0015 µM | 0.0082 µM | 1.1 µM
CC1(C)C=Cc2c(c(O)cc3oc4cc(O)cc(O)c4c(=O)c23)O1 [TOXYLOXANTHONE B] | > 50 µM | > 10 µM | > 10 µM | > 10 µM | > 10 µM

Continued, in another order:

IC50 (RAW264.7) | Compound | IC50 (HepG2) | IC50 (MCF7) | IC50 (MDA-MB-231) | IC50 [1]
39.1 µM | CC(C)=CC[C@H]1C[C@@]23C[C@H](CC=C(C)C)C(C)(C)[C@@](CC=C(C)C)(C(=O)C(OC(=O)c4ccc(O)c(O)c4)=C2OC1(C)C)C3=O | > 10 µM | > 10 µM | > 10 µM | > 10 µM
24.9 µM | C=C(C)C(CC=C(C)C)C[C@@]12C[C@@H](C[C@H](O)C(C)(C)OC)C(C)(C)[C@@](CC=C(C)C)(C(=O)C(C(=O)c3ccc(O)c(O)c3)=C1O)C2=O (stereo not given in full) | > 10 µM | > 10 µM | > 10 µM | > 10 µM
> 50 µM | CC(C)=CCc1cc(O)c(O)c2oc3cc4c(c(O)c3c(=O)c12)C=CC(C)(C)O4 | > 10 µM | > 10 µM | > 10 µM | > 10 µM
> 50 µM | C=C(C)C(CC=C(C)C)C[C@@]12C[C@H]3[C@@H](C=C(C)C)[C@@](C(=O)c4ccc(O)c(O)c4)(C1=O)C(=O)[C@@](CC=C(C)C)(C2=O)C3(C)C (stereo not given in full) | > 10 µM | > 10 µM | 9.1 µM | > 10 µM
> 50 µM | CC1(C)C=Cc2c(cc3oc4ccc(O)cc4c(=O)c3c2O)O1 | > 10 µM | > 10 µM | 6.1 µM | 6.6 µM
41.9 µM | CC1=C[C@H]2c3c(c(O)c(O)c4oc5cc(O)cc(O)c5c(=O)c34)[C@H](c3cc(O)c(O)c4oc5cc(O)cc(O)c5c(=O)c34)[C@H]2C(C)(C)C1 | > 10 µM | > 10 µM | > 10 µM | > 10 µM
21.3 µM | CC(C)=CCc1c(O)cc2oc3ccc(O)cc3c(=O)c2c1O | > 10 µM | > 10 µM | > 10 µM | > 10 µM
14.1 µM | C=C(C)[C@H](CC=C(C)C)C[C@@]12C[C@@H](CC=C(C)C)C(C)(C)[C@@](CC=C(C)C)(C(=O)C(C(=O)c3ccc(O)c(O)c3)=C1O)C2=O [GUTTIFERONE F] | > 10 µM | > 10 µM | 7.9 µM | 9.6 µM
3.9 µM | COc1ccc2c(c1)c(CC(=O)O)c(C)n2C(=O)c1ccc(Cl)cc1 [INDOMETHACIN] |  |  |  | 
